# Test results reported in publication PMC3082038 (Cancer Chemotherapy and Pharmacology, 2010).
# Key:
# Type in all cases: in vivo, human
# [1] = system: Japanese patients with solid tumors; assay: Phase I safety: drug-related adverse events, DLT, MTD, recommended dose; details: for Recommended dosage: after-meal conditions
# Summary of the method: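 Dose escalation used three-patient cohorts, alternating b.i.d. and t.i.d., starting at 200 mg/m2 b.i.d. Oral dosing was by body surface area for 28 days continuously. b.i.d. doses were taken within 1 h after meals, about 12 h apart; t.i.d. doses about 6 or 12 h apart. Patients were assessed at least weekly and graded by NCI-CTC v2.0. DLT: grade ≥3 non-haematological or grade ≥4 haematological drug-related event. MTD: DLT in 2/3 or 3/6 patients.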
# t-PA = assay: Angiogenesis-related factor: t-PA
# Summary of the method: (§1)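 Plasma and urine were collected from patients before treatment and after day 8 and day 28 of oral test compound dosing, and analysed at a central commercial laboratory. ELISA kits were used for human VEGF (plasma and urine), ELAM-1, VCAM-1 and soluble t-PA. Soluble PAI-1 was measured by latex photometric immunoassay. Values are reported as median (range) per time point.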
# PAI-1 = assay: Angiogenesis-related factor: PAI-1
# Summary of the method: as §1
# [2] = b.i.d. 500 mg/m^2 × 2, n = 3, G1
# [3] = b.i.d. 500 mg/m^2 × 2, n = 3, G2
# [4] = t.i.d. 200 mg/m^2 × 3, n = 6, G1
# [5] = t.i.d. 200 mg/m^2 × 3, n = 6, G2
# [6] = t.i.d. 400 mg/m^2 × 3, n = 6, G1
# [7] = t.i.d. 400 mg/m^2 × 3, n = 6, G2
# [8] = t.i.d. 400 mg/m^2 × 3, n = 6, G4
compound,measurement,setting,value
"Cc1[nH]c(/C=C2\C(=O)Nc3ccccc32)c(C)c1CCC(=O)O [TSU-68, (Z)-5-[(1,2-dihydro-2-oxo-3H-indol-3-ylidene)methyl]-2,4-dimethyl-1H-pyrrole-3-propanoic acid]",Number of patients with drug-related Diarrhea,[1]; [2],1
same,Number of patients with drug-related Discoloration urine/stool,[1]; [2],3
same,Number of patients with drug-related Face edema,[1]; [2],1
same,Number of patients with drug-related Headache,[1]; [2],1
same,Number of patients with drug-related Malaise,[1]; [2],3
same,Number of patients with drug-related Nauseous,[1]; [2],3
same,Number of patients with drug-related Pleural effusion,[1]; [2],1
same,Number of patients with drug-related Serum total protein decreased,[1]; [2],1
same,Number of patients with drug-related Vomiting,[1]; [2],2
same,"No. maximum grade (patients, drug-related adverse events)",[1]; [3],3
same,Number of patients with drug-related Abdominal pain upper,[1]; [3],1
same,Number of patients with drug-related Blood albumin decreased,[1]; [3],2
same,Number of patients with drug-related Headache,[1]; [3],1
same,Number of patients with drug-related Serum total protein decreased,[1]; [3],1
same,"No. maximum grade (patients, drug-related adverse events)","[1]; b.i.d. 500 mg/m^2 × 2, n = 3, G3",0
same,"No. maximum grade (patients, drug-related adverse events)","[1]; b.i.d. 500 mg/m^2 × 2, n = 3, G4",0
same,Recommended dose suggested by the Independent Data Monitoring Committee,[1]; b.i.d. after meals,400 mg/body
same,Recommended dosage,[1]; b.i.d.,≤ 400 mg/m^2
same,"No. maximum grade (patients, drug-related adverse events)",[1]; [4],1
same,Number of patients with drug-related Abdominal pain,[1]; [4],1
same,Number of patients with drug-related Alkaline phosphatase increased,[1]; [4],2
same,Number of patients with drug-related Anorexia,[1]; [4],2
same,Number of patients with drug-related Blood albumin decreased,[1]; [4],5
same,Number of patients with drug-related Diarrhea,[1]; [4],4
same,Number of patients with drug-related Discoloration urine/stool,[1]; [4],6
same,Number of patients with drug-related Face edema,[1]; [4],2
same,Number of patients with drug-related Malaise,[1]; [4],6
same,Number of patients with drug-related Nauseous,[1]; [4],1
same,Number of patients with drug-related Pleural effusion,[1]; [4],1
same,Number of patients with drug-related Serum total protein decreased,[1]; [4],1
same,Number of patients with drug-related Vomiting,[1]; [4],3
same,Number of patients with drug-related γ-glutamyltransferase increased,[1]; [4],1
same,"No. maximum grade (patients, drug-related adverse events)",[1]; [5],5
same,Number of patients with drug-related Abdominal pain,[1]; [5],2
same,Number of patients with drug-related Abdominal pain upper,[1]; [5],2
same,Number of patients with drug-related Back pain,[1]; [5],1
same,Number of patients with drug-related Blood albumin decreased,[1]; [5],1
same,Number of patients with drug-related Diarrhea,[1]; [5],1
same,"No. maximum grade (patients, drug-related adverse events)","[1]; t.i.d. 200 mg/m^2 × 3, n = 6, G3",0
same,"No. maximum grade (patients, drug-related adverse events)","[1]; t.i.d. 200 mg/m^2 × 3, n = 6, G4",0
same,"No. maximum grade (patients, drug-related adverse events)",[1]; [6],0
same,Number of patients with drug-related Abdominal pain,[1]; [6],1
same,Number of patients with drug-related Alkaline phosphatase increased,[1]; [6],2
same,Number of patients with drug-related Anorexia,[1]; [6],1
same,Number of patients with drug-related Blood albumin decreased,[1]; [6],3
same,Number of patients with drug-related Diarrhea,[1]; [6],3
same,Number of patients with drug-related Discoloration urine/stool,[1]; [6],6
same,Number of patients with drug-related Face edema,[1]; [6],3
same,Number of patients with drug-related Headache,[1]; [6],2
same,Number of patients with drug-related Malaise,[1]; [6],3
same,Number of patients with drug-related Nauseous,[1]; [6],1
same,Number of patients with drug-related Pleural effusion,[1]; [6],1
same,Number of patients with drug-related Serum total protein decreased,[1]; [6],1
same,Number of patients with drug-related γ-glutamyltransferase increased,[1]; [6],2
same,"No. maximum grade (patients, drug-related adverse events)",[1]; [7],5
same,Number of patients with drug-related Abdominal pain,[1]; [7],2
same,Number of patients with drug-related Alkaline phosphatase increased,[1]; [7],1
same,Number of patients with drug-related Anorexia,[1]; [7],1
same,Number of patients with drug-related Back pain,[1]; [7],2
same,Number of patients with drug-related Blood albumin decreased,[1]; [7],2
same,Number of patients with drug-related Diarrhea,[1]; [7],1
same,"No. maximum grade (patients, drug-related adverse events)","[1]; t.i.d. 400 mg/m^2 × 3, n = 6, G3",0
same,"No. maximum grade (patients, drug-related adverse events)",[1]; [8],1
same,Number of patients with drug-related Pericardial effusion,[1]; [8],1
same,MTD (maximum tolerated dose),"[1]; t.i.d. after meals, up to 400 mg/m^2",not reached
same,Recommended dosage,[1]; t.i.d.,≤ 400 mg/m^2
same,"t-PA, median","t-PA; day 8, 23 patients",7.2 ng/mL
same,"t-PA, range","t-PA; day 8, 23 patients",3.3 to 14.3 ng/mL
same,"t-PA, median","t-PA; day 28, 22 patients",6.8 ng/mL
same,"t-PA, range","t-PA; day 28, 22 patients",2.9 to 13.5 ng/mL
same,Change of PAI-1 at day 28 compared to baseline,"PAI-1; PD patients (13 pts.), Wilcoxon signed rank-sum test",significantly increasing
same,"PAI-1, median","PAI-1; day 8, 23 patients",28 ng/mL
same,"PAI-1, range","PAI-1; day 8, 23 patients",11 to 92 ng/mL
same,"PAI-1, median","PAI-1; day 28, 22 patients",31 ng/mL
same,"PAI-1, range","PAI-1; day 28, 22 patients",11 to 120 ng/mL
